Assay [1] addresses Vasopressin V1a receptor (Homo sapiens, UniProt P37288). In words: Activation of human 3X-HA N-tagged AVP1a expressed in CHO-K1 cells incubated for 10 mins by cell Western assay. In kind it is cell-based. A digest of the protocol:
(§1)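 In-cell Western read-out of ERK MAPK activation in CHO cells expressing the human receptor (OTR, AVP1a or AVP1b). Potency reported as mean ± SEM of N = 3 independent experiments.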

Assay [2] addresses T1, Vasopressin V1b receptor (Homo sapiens, UniProt P47901).
T1 sequence (P47901 whole entry): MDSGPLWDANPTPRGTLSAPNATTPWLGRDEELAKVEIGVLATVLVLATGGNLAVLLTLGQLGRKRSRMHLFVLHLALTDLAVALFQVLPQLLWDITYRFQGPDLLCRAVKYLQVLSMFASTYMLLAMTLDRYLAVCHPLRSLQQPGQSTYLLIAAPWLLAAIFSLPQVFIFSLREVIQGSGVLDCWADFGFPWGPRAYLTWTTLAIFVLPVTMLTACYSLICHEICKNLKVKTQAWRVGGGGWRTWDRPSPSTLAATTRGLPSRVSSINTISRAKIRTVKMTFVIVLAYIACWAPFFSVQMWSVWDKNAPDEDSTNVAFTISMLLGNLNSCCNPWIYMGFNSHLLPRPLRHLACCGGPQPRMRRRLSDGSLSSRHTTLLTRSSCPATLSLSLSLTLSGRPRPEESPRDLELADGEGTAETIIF
The assay can be described thus: Activation of human 3X-HA N-tagged AVP1b expressed in CHO-K1 cells incubated for 10 mins by cell Western assay. The format is cell-based. In a few lines:
as §1

The target of assay [3] is T2, Oxytocin receptor (Homo sapiens, UniProt P30559).
T2 sequence (P30559 whole entry): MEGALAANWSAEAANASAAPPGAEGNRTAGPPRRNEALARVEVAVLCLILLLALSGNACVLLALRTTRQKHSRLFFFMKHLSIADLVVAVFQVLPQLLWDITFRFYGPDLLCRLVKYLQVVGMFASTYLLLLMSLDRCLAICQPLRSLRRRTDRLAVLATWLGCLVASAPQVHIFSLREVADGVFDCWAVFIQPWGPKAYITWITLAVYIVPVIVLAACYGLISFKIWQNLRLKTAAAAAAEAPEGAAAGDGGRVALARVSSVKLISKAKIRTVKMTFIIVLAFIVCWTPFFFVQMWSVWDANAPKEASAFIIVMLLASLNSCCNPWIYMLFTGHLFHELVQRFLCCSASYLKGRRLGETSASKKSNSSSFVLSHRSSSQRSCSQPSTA
The assay can be described thus: Activation of human 3X-HA N-tagged OTR expressed in CHO-K1 cells incubated for 10 mins by cell Western assay. In kind it is cell-based. In a few lines: as §1

Assay [4] deals with Mus musculus. In words: Antinociceptive activity against CD-1 mouse assessed as pain relief at 10 mg/kg, iv measured after 2 hrs by tail flick test. In kind it is functional, organism-based. In a few lines:
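Male CD-1 mice dosed at 10 mg/kg by intravenous injection into the tail vein. Vehicle, oxytocin and morphine groups run alongside. Tail flick in 52 °C water with a 10 s cutoff. Mean ± SEM, N = 5 mice/group.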
Background: Thermal pain tests record how soon the animal reacts.

Experimental findings from ChEMBL document CHEMBL5223184, “Structure-Based Design of Glycosylated Oxytocin Analogues with Improved Selectivity and Antinociceptive Activity” (ACS Med Chem Lett, 2023) are described below.

The source made the active and inactive calls. Bridge positions count the residues as written; N and C are the ends. Square brackets hold non-standard residues; d marks the D form. Peptide text beside a SMILES is read from it. * marks the point of attachment. X1 = OC[C@H]1O[C@@H](O[C@H]2[C@H](O)[C@@H](O)[C@H](*)O[C@@H]2CO)[C@H](O)[C@@H](O)[C@H]1O; βGlc = OC[C@H]1O[C@@H](*)[C@H](O)[C@@H](O)[C@@H]1O; Dap = NC[C@H](N)C(=O)O; Aib = CC(C)(N)C(=O)O

Vasopressin V1a receptor, sequence (P37288 whole entry): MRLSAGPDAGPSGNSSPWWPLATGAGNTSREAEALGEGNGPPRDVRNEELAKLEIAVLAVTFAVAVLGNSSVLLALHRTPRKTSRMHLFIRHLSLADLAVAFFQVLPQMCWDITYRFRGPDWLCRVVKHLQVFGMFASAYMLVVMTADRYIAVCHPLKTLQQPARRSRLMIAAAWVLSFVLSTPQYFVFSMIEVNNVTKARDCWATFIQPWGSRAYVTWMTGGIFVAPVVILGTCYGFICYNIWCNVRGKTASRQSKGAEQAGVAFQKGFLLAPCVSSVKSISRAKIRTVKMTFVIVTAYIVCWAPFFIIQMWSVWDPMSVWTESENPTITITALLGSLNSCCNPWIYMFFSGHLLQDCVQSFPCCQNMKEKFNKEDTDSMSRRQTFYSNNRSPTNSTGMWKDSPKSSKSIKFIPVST

As to `CC[C@H](C)[C@@H]1NC(=O)[C@H](Cc2ccc(O)cc2)NC(=O)[C@@H](N)CCC(=O)NC[C@@H](C(=O)N2CCC[C@H]2C(=O)N[C@@H](CC(C)C)C(=O)NCC(N)=O)NC(=O)[C@H](CC(N)=O)NC(=O)[C@H](CCC(N)=O)NC1=O` (H-EYIQN[Dap]PLG-NH2; lactam 1-6), the EC50 result in assay [1] and in assay [2] was “Not Active” throughout.
For `CC[C@H](C)[C@@H]1NC(=O)[C@H](Cc2ccc(O)cc2)NC(=O)[C@@H](N)CCC(=O)NC[C@@H](C(=O)N2CCC[C@H]2C(=O)NC(C)(C)C(=O)N[C@@H](CO[C@@H]2O[C@H](CO)[C@@H](O)[C@H](O)[C@H]2O)C(N)=O)NC(=O)[C@H](CC(N)=O)NC(=O)[C@H](CCC(N)=O)NC1=O` (H-EYIQN[Dap]P[Aib]S(βGlc)-NH2; lactam 1-6), the EC50 – broadly, the midpoint of the concentration-response curve – in assay [1] is “Not Active”; in assay [3], 220 nM; in assay [2] it was “Not Active”.
For the compound `CN1CC[C@]23c4c5ccc(O)c4O[C@H]2[C@@H](O)C=C[C@H]3[C@H]1C5`, in assay [4], the result was Active.
For `CC[C@H](C)[C@@H]1NC(=O)[C@H](Cc2ccc(O)cc2)NC(=O)[C@@H](N)CC(=O)NC[C@@H](C(=O)N2CCC[C@H]2C(=O)N[C@@H](CC(C)C)C(=O)N[C@@H](CO[C@@H]2O[C@H](CO)[C@@H](O[C@@H]3O[C@H](CO)[C@H](O)[C@H](O)[C@H]3O)[C@H](O)[C@H]2O)C(N)=O)NC(=O)[C@H](CC(N)=O)NC(=O)[C@H](CCC(N)=O)NC1=O` (H-DYIQN[Dap]PLS(X1)-NH2; lactam 1-6), the results for the EC50 entry in assay [1], in assay [3] and in assay [2] were “Not Active”, 0.54 nM and “Not Active”, respectively.
As to `CC[C@H](C)[C@@H]1NC(=O)[C@H](Cc2ccc(O)cc2)NC(=O)[C@@H](N)CSSC[C@@H](C(=O)N2CCC[C@H]2C(=O)N[C@@H](CC(C)C)C(=O)NCC(N)=O)NC(=O)[C@H](CC(N)=O)NC(=O)[C@H](CCC(N)=O)NC1=O`, the outcome in assay [4] was inactive.
For the compound `CC[C@H](C)[C@@H]1NC(=O)[C@H](Cc2ccc(O)cc2)NC(=O)[C@@H](N)CCC(=O)NC[C@@H](C(=O)N2CCC[C@H]2C(=O)N[C@@H](CC(C)C)C(=O)N[C@@H](CO[C@@H]2O[C@H](CO)[C@@H](O)[C@H](O)[C@H]2O)C(N)=O)NC(=O)[C@H](CC(N)=O)NC(=O)[C@H](CCC(N)=O)NC1=O` (H-EYIQN[Dap]PLS(βGlc)-NH2; lactam 1-6), the figures for the EC50 entry in assay [1], in assay [3] and in assay [2] were “Not Active”, 0.73 nM and “Not Active”, respectively.
On to `CC[C@H](C)[C@@H]1NC(=O)[C@H](Cc2ccc(O)cc2)NC(=O)[C@@H](N)CCC(=O)NC[C@@H](C(=O)N2CCC[C@H]2C(=O)NC(C)(C)C(=O)NCC(=O)N[C@@H](CO[C@@H]2O[C@H](CO)[C@@H](O)[C@H](O)[C@H]2O)C(N)=O)NC(=O)[C@H](CC(N)=O)NC(=O)[C@H](CCC(N)=O)NC1=O`, for which the result in assay [4] was Active. Moreover, the figures for the concentration giving a half-maximal response (EC50) entry in assay [1], in assay [3] and in assay [2] were “Not Active”, 0.06 nM and “Not Active”, respectively.
With `CC[C@H](C)[C@@H]1NC(=O)[C@H](Cc2ccc(O)cc2)NC(=O)[C@@H](N)CC(=O)NC[C@@H](C(=O)N2CCC[C@H]2C(=O)N[C@@H](CC(C)C)C(=O)NCC(N)=O)NC(=O)[C@H](CC(N)=O)NC(=O)[C@H](CCC(N)=O)NC1=O` (H-DYIQN[Dap]PLG-NH2; lactam 1-6), in assay [4], the result was Active. Besides, the EC50 entry in assay [1] and in assay [2] was “Not Active” each time.
On to `CC[C@H](C)[C@@H]1NC(=O)[C@H](Cc2ccc(O)cc2)NC(=O)[C@@H](N)CC(=O)NC[C@@H](C(=O)N2CCC[C@H]2C(=O)NC(C)(C)C(=O)N[C@H](CO[C@@H]2O[C@H](CO)[C@@H](O)[C@H](O)[C@H]2O)C(N)=O)NC(=O)[C@H](CC(N)=O)NC(=O)[C@H](CCC(N)=O)NC1=O`, for which the EC50 result in assay [1] is “Not Active”; in assay [3] (cho-k1), 0.28 nM; in assay [2], “Not Active”.
Turning to `CC[C@H](C)[C@@H]1NC(=O)[C@H](Cc2ccc(O)cc2)NC(=O)[C@@H](N)CC(=O)NC[C@@H](C(=O)N2CCC[C@H]2C(=O)N[C@@H](CC(C)C)C(=O)NCC(=O)N[C@@H](CO[C@@H]2O[C@H](CO)[C@@H](O[C@@H]3O[C@H](CO)[C@H](O)[C@H](O)[C@H]3O)[C@H](O)[C@H]2O)C(N)=O)NC(=O)[C@H](CC(N)=O)NC(=O)[C@H](CCC(N)=O)NC1=O` (H-DYIQN[Dap]PLGS(X1)-NH2; lactam 1-6), the EC50 entry was “Not Active” in assay [1], 160 nM in assay [3] and “Not Active” in assay [2].
